Reference: ChEMBL document CHEMBL1165950, “Design and synthesis of new potent anticancer pyrazoles with high FLT3 kinase inhibitory selectivity” (Bioorg Med Chem, 2010)

Legend:
Assay type in all cases: functional
HCT-15 = assay: Cytotoxicity against human HCT15 cells assessed as cell growth at 100 nM after 48 hrs by sulforhodamine B assay; conditions: HCT-15, 48 h, read-out: Activity
UACC-62 = assay: Cytotoxicity against human UACC62 cells assessed as cell growth at 100 nM after 48 hrs by sulforhodamine B assay; conditions: UACC-62, 48 h, read-out: Activity
MDA-MB-468 = assay: Cytotoxicity against human MDA-MB-468 cells assessed as cell growth at 0.001 uM after 48 hrs by sulforhodamine B assay; conditions: MDA-MB-468, 48 h, read-out: Activity
SN12C = assay: Cytotoxicity against human SN12C cells assessed as cell growth at 100 nM after 48 hrs by sulforhodamine B assay; conditions: read-out: Activity
MDA-MB-231 [1] = assay: Cytotoxicity against human MDA-MB-231 cells assessed as cell growth at 100 nM after 48 hrs by sulforhodamine B assay; conditions: MDA-MB-231, 48 h, read-out: Activity
MDA-MB-231 [2] = assay: Cytotoxicity against human MDA-MB-231 cells assessed as cell growth at 10 uM; conditions: read-out: Activity
Summary of the method: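 NCI-60 screen: cells grown in RPMI 1640 with 5% FBS and 2 mM L-glutamine, plated at 5000–40,000 cells/well according to doubling time, and preincubated 24 h at 37 °C, 5% CO2. The single 10 µM dose (DMSO stock) was added, then incubated 48 h. Cells were TCA-fixed and stained with 0.4% SRB, read at 515 nm, and growth % calculated against time-zero and control plates.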

HOP-62 [3] = assay: Cytotoxicity against human HOP62 cells assessed as cell growth at 0.001 uM after 48 hrs by sulforhodamine B assay; conditions: HOP-62, 48 h, read-out: Activity
NCI-H322M = assay: Cytotoxicity against human NCI-H322M cells assessed as cell growth at 0.01 uM after 48 hrs by sulforhodamine B assay; conditions: read-out: Activity
IGROV-1 = assay: Cytotoxicity against human IGROV1 cells assessed as cell growth at 0.01 uM after 48 hrs by sulforhodamine B assay; conditions: IGROV-1, 48 h, read-out: Activity
OVCAR-4 = assay: Cytotoxicity against human OVCAR4 cells assessed as cell growth at 0.01 uM after 48 hrs by sulforhodamine B assay; conditions: OVCAR-4, 48 h, read-out: Activity
UACC-257 = assay: Cytotoxicity against human UACC257 cells assessed as cell growth at 0.001 uM after 48 hrs by sulforhodamine B assay; conditions: UACC-257, 48 h, read-out: Activity
NCI/ADR-RES = assay: Cytotoxicity against human NCI/ADR-RES cells assessed as cell growth at 0.001 uM after 48 hrs by sulforhodamine B assay; conditions: read-out: Activity
ACHN [4] = assay: Cytotoxicity against human ACHN cells assessed as cell growth at 0.001 uM after 48 hrs by sulforhodamine B assay; conditions: read-out: Activity
Summary of the method: (§1)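 NCI-60 five-dose screen. Cells were grown in RPMI 1640 with 5% FBS and 2 mM L-glutamine, plated at 5000–40,000 cells/well and preincubated for 24 h. Time-zero plates were TCA-fixed. DMSO-solubilized drug was added at five concentrations (10-fold or ½-log serial dilutions) for 48 h at 37 °C, 5% CO2. Cells were TCA-fixed, stained with 0.4% SRB and read at 515 nm. Percent growth used time-zero, control and test absorbances.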

HOP-62 [5] = assay: Growth inhibition of human HOP62 cells after 48 hrs by sulforhodamine B assay; conditions: HOP-62, 48 h
Summary of the method: (§2)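 NCI 60-cell screen, five-dose mode. Cells grown in RPMI 1640 with 5% FBS and 2 mM L-glutamine and plated at 5000-40,000 cells/well according to doubling time. After 24 h preincubation, a Tz plate was TCA-fixed. Five concentrations (10-fold or 1/2 log dilutions) were applied for 48 h at 37 °C. SRB staining read at 515 nm. IC50 taken from [(Ti-Tz)/(C-Tz)]×100 = 50.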

NCI-H23 = assay: Growth inhibition of human NCI-H23 cells after 48 hrs by sulforhodamine B assay; conditions: NCI-H23, 48 h; for CC50: read-out: LC50 (the source's name); summary of the method: as §2
M14 = assay: Growth inhibition of human M14 cells after 48 hrs by sulforhodamine B assay; conditions: M14, 48 h; for CC50: read-out: LC50 (the source's name); summary of the method: as §2
SK-MEL-2 = assay: Growth inhibition of human SK-MEL-2 cells after 48 hrs by sulforhodamine B assay; conditions: SK-MEL-2, 48 h; for CC50: read-out: LC50 (the source's name); summary of the method: as §2
OVCAR-8 = assay: Growth inhibition of human OVCAR8 cells after 48 hrs by sulforhodamine B assay; conditions: OVCAR-8, 48 h; for CC50: read-out: LC50 (the source's name); summary of the method: as §2
A549 = assay: Cytotoxicity against human A549 cells assessed as cell growth at 100 nM after 48 hrs by sulforhodamine B assay; conditions: A549, 48 h, read-out: Activity; summary of the method: as §1
ACHN [6] = assay: Growth inhibition of human ACHN cells after 48 hrs by sulforhodamine B assay
Summary of the method: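 NCI five-dose SRB assay in RPMI 1640 with 5% FBS and 2 mM L-glutamine. Cells were preincubated 24 h, then exposed 48 h at 37 °C to five concentrations (10-fold or half-log serial dilutions from DMSO stocks). TCA fixation, SRB staining, and absorbance at 515 nm followed. IC50 was taken where [(Ti−Tz)/(C−Tz)]×100 = 50, with Tz as time-zero cell density.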

PC-3 = assay: Growth inhibition of human PC3 cells after 48 hrs by sulforhodamine B assay; conditions: PC-3, 48 h; summary of the method: as §2
DU-145 = assay: Cytotoxicity against human DU145 cells assessed as cell growth at 1 uM after 48 hrs by sulforhodamine B assay; conditions: DU-145, 48 h, read-out: Activity
HCT-116 = assay: Cytotoxicity against human HCT116 cells assessed as cell growth at 10 uM; conditions: read-out: Activity
Summary of the method: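 Single-dose NCI-60 screen at 10 µM. Cells were grown in RPMI 1640 with 5% FBS and 2 mM L-glutamine, then treated for 48 h at 37 °C. Protein was measured by SRB staining with absorbance at 515 nm. Percentage growth was recorded, and inhibition percentage was calculated as 100 minus growth percentage.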

COLO 205 = assay: Cytotoxicity against human COLO205 cells assessed as cell growth at 10 uM after 48 hrs by sulforhodamine B assay; conditions: COLO 205, 48 h, read-out: Activity
Malme-3M = assay: Cytotoxicity against human MALME-3M cells assessed as cell growth at 10 uM after 48 hrs by sulforhodamine B assay; conditions: read-out: Activity
MDA-MB-231 [7] = assay: Cytotoxicity against human MDA-MB-231 cells assessed as cell growth at 10 uM after 48 hrs by sulforhodamine B assay; conditions: MDA-MB-231, 48 h, read-out: Activity
[8] = Cytotoxicity against human Hs 578T cells assessed as cell growth at 10 uM after 48 hrs by sulforhodamine B assay; conditions: read-out: Activity

## COc1cc(C)cc(-c2nn(CC#N)cc2-c2ccnc(-c3ccc(N(C)C)cc3)c2)c1
HCT-15
  growth at 0.1 µM: 15%
UACC-62
  growth at 0.1 µM: 18%
MDA-MB-468
  growth at 0.001 µM: 96%
SN12C
  growth at 0.1 µM: 44%
MDA-MB-231 [1]
  growth at 0.1 µM: 52%
MDA-MB-231 [2]
  growth at 10 µM: -2.19%
HOP-62 [3]
  growth at 0.001 µM: 108%
NCI-H322M
  growth at 0.01 µM: 108%
IGROV-1
  growth at 0.01 µM: 101%
OVCAR-4
  growth at 0.01 µM: 98%
UACC-257
  growth at 0.001 µM: 90%
NCI/ADR-RES
  growth at 0.001 µM: 96%
ACHN [4]
  growth at 0.001 µM: 95%
HOP-62 [5]
  GI50: 0.39 µM
  LC50 (50% lethal concentration): > 100 µM
  TGI: 18.7 µM
NCI-H23
  GI50: 0.514 µM
  TGI: > 100 µM
  CC50: > 100 µM
M14
  GI50: 0.258 µM
  TGI: 0.769 µM
  CC50: > 100 µM
SK-MEL-2
  GI50: 1.01 µM
  TGI: 45.5 µM
  CC50: > 100 µM
OVCAR-8
  GI50: 0.522 µM
  TGI: 41.6 µM
  CC50: > 100 µM
A549
  growth at 0.1 µM: 36%
ACHN [6]
  GI50: 0.499 µM
  LC50 (concentration giving 50% net cell kill): > 100 µM
  TGI: 12.4 µM
PC-3
  GI50: 0.363 µM
  LC50 (concentration giving 50% net cell kill): > 100 µM
  TGI: > 100 µM
DU-145
  growth at 1 µM: -40%
HCT-116
  growth at 10 µM: -31.6%
COLO 205
  growth at 10 µM: -61%
Malme-3M
  growth at 10 µM: 5%
MDA-MB-231 [7]
  growth at 10 µM: 4%
[8]
  growth at 10 µM: -5%

## Cc1cc(O)cc(-c2nn(CC#N)cc2-c2ccnc(-c3ccc(N(C)C)cc3)c2)c1
HCT-15
  growth at 0.1 µM: 90%
UACC-62
  growth at 0.1 µM: 87%
MDA-MB-468
  growth at 0.001 µM: 98%
SN12C
  growth at 0.1 µM: 91%
MDA-MB-231 [1]
  growth at 0.1 µM: 84%
MDA-MB-231 [2]
  growth at 10 µM: 40.8%
HOP-62 [3]
  growth at 0.001 µM: 92%
NCI-H322M
  growth at 0.01 µM: 92%
IGROV-1
  growth at 0.01 µM: 94%
OVCAR-4
  growth at 0.01 µM: 108%
UACC-257
  growth at 0.001 µM: 96%
NCI/ADR-RES
  growth at 0.001 µM: 97%
ACHN [4]
  growth at 0.001 µM: 94%
HOP-62 [5]
  GI50: 2.82 µM
  LC50 (50% lethal concentration): > 100 µM
  TGI: 23.4 µM
NCI-H23
  GI50: 4.48 µM
  TGI: 24.8 µM
  CC50: > 100 µM
M14
  GI50: 1.83 µM
  TGI: 4.76 µM
  CC50: 20.4 µM
SK-MEL-2
  GI50: 4.15 µM
  TGI: 15.8 µM
  CC50: > 100 µM
OVCAR-8
  GI50: 4.2 µM
  TGI: 69.4 µM
  CC50: > 100 µM
A549
  growth at 0.1 µM: 95%
ACHN [6]
  GI50: 3.73 µM
  LC50 (concentration giving 50% net cell kill): > 100 µM
  TGI: 23.7 µM
PC-3
  GI50: 3.77 µM
  LC50 (concentration giving 50% net cell kill): > 100 µM
  TGI: 47.2 µM
DU-145
  growth at 1 µM: -7%
HCT-116
  growth at 10 µM: 12.3%
COLO 205
  growth at 10 µM: -82%
Malme-3M
  growth at 10 µM: -19%
MDA-MB-231 [7]
  growth at 10 µM: -21%
[8]
  growth at 10 µM: -32%

## COc1cc(C)cc(-c2c(-c3ccnc(-c4ccc(N(C)C)cc4)c3)cnn2CC#N)c1
HCT-15
  growth at 0.1 µM: 14%
UACC-62
  growth at 0.1 µM: 37%
MDA-MB-468
  growth at 0.001 µM: 93%
SN12C
  growth at 0.1 µM: 28%
MDA-MB-231 [1]
  growth at 0.1 µM: -5%
MDA-MB-231 [2]
  growth at 10 µM: 18.7%
HOP-62 [3]
  growth at 0.001 µM: 99%
NCI-H322M
  growth at 0.01 µM: 83%
IGROV-1
  growth at 0.01 µM: -3%
OVCAR-4
  growth at 0.01 µM: 77%
UACC-257
  growth at 0.001 µM: 89%
NCI/ADR-RES
  growth at 0.001 µM: 96%
ACHN [4]
  growth at 0.001 µM: 98%
HOP-62 [5]
  GI50: 0.263 µM
  LC50 (50% lethal concentration): > 100 µM
  TGI: > 100 µM
NCI-H23
  GI50: 0.276 µM
  TGI: > 100 µM
  CC50: > 100 µM
M14
  GI50: 0.0541 µM
  TGI: 0.483 µM
  CC50: > 100 µM
SK-MEL-2
  GI50: 0.204 µM
  TGI: > 100 µM
  CC50: > 100 µM
OVCAR-8
  GI50: 0.236 µM
  TGI: > 100 µM
  CC50: > 100 µM
A549
  growth at 0.1 µM: 10%
ACHN [6]
  GI50: 0.068 µM
  LC50 (concentration giving 50% net cell kill): > 100 µM
  TGI: > 100 µM
PC-3
  GI50: 0.0523 µM
  LC50 (concentration giving 50% net cell kill): > 100 µM
  TGI: > 100 µM
DU-145
  growth at 1 µM: -47%
HCT-116
  growth at 10 µM: -32.4%
COLO 205
  growth at 10 µM: 4%
Malme-3M
  growth at 10 µM: 13%
MDA-MB-231 [7]
  growth at 10 µM: 25%
[8]
  growth at 10 µM: 16%
